Source: ChEMBL document CHEMBL4152256, “Structure-activity relationship of new antimalarial 1-aryl-3-susbtituted propanol derivatives: Synthesis, preliminary toxicity profiling, parasite life cycle stage studies, target exploration, and targeted delivery” (Eur J Med Chem, 2018)

Key:
[1] = Genotoxicity in Salmonella typhimurium TA1535 harboring pSK1002 assessed as survival at 0.031 mg/ml in absence of Sprague-Dawley rat liver S9 fraction after by SOS/umu assay relative to control; type: toxicity, organism-based; conditions: salmonella enterica subsp. enterica serovar typhimurium, read-out: Survival
[2] = Genotoxicity in Salmonella typhimurium TA1535 harboring pSK1002 assessed as umu gene induction at 0.031 mg/ml in presence of Sprague-Dawley rat liver S9 fraction after by SOS/umu assay relative to control; type: toxicity, organism-based; conditions: salmonella enterica subsp. enterica serovar typhimurium, read-out: FC
Plasmodium falciparum [3] = assay: Antiplasmodial activity against chloroquine-sensitive Plasmodium falciparum 3D7 by [3H]-hypoxanthine incorporation assay; type: functional, organism-based
How it was run: (§1)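 Blood-stage P. falciparum 3D7 and FCR-3 were tested by a modified [3H]-hypoxanthine incorporation assay. Chloroquine was the reference in all runs.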

[4] = Genotoxicity in Salmonella typhimurium TA1535 harboring pSK1002 assessed as survival at 0.125 mg/ml in absence of Sprague-Dawley rat liver S9 fraction after by SOS/umu assay relative to control; type: toxicity, organism-based; conditions: salmonella enterica subsp. enterica serovar typhimurium, read-out: Survival
[5] = Genotoxicity in Salmonella typhimurium TA1535 harboring pSK1002 assessed as survival at 0.063 mg/ml in presence of Sprague-Dawley rat liver S9 fraction after by SOS/umu assay relative to control; type: toxicity, organism-based; conditions: salmonella enterica subsp. enterica serovar typhimurium, read-out: Survival
[6] = Genotoxicity in Salmonella typhimurium TA1535 harboring pSK1002 assessed as survival at 0.016 mg/ml in presence of Sprague-Dawley rat liver S9 fraction after by SOS/umu assay relative to control; type: toxicity, organism-based; conditions: salmonella enterica subsp. enterica serovar typhimurium, read-out: Survival
[7] = Genotoxicity in Salmonella typhimurium TA1535 harboring pSK1002 assessed as survival at 0.063 mg/ml in absence of Sprague-Dawley rat liver S9 fraction after by SOS/umu assay relative to control; type: toxicity, organism-based; conditions: salmonella enterica subsp. enterica serovar typhimurium, read-out: Survival
[8] = Genotoxicity in Salmonella typhimurium TA1535 harboring pSK1002 assessed as survival at 0.008 mg/ml in absence of Sprague-Dawley rat liver S9 fraction after by SOS/umu assay relative to control; type: toxicity, organism-based; conditions: salmonella enterica subsp. enterica serovar typhimurium, read-out: Survival
[9] = Genotoxicity in Salmonella typhimurium TA1535 harboring pSK1002 assessed as umu gene induction at 0.008 mg/ml in absence of Sprague-Dawley rat liver S9 fraction after by SOS/umu assay relative to control; type: toxicity, organism-based; conditions: salmonella enterica subsp. enterica serovar typhimurium, read-out: FC
[10] = Genotoxicity in Salmonella typhimurium TA1535 harboring pSK1002 assessed as survival at 0.125 mg/ml in presence of Sprague-Dawley rat liver S9 fraction after by SOS/umu assay relative to control; type: toxicity, organism-based; conditions: salmonella enterica subsp. enterica serovar typhimurium, read-out: Survival
[11] = Selectivity index, ratio of CC50 for human HepG2A16 cells by MTT assay to IC50 for multidrug-resistant Plasmodium falciparum FCR-3; type: toxicity
How it was run: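 HepG2-A16 human hepatoma cells were tested by MTT viability assay to give CC50. Blood-stage activity was measured against the multidrug-resistant P. falciparum FCR-3 strain by [3H]-hypoxanthine incorporation to give IC50. SI = CC50 HepG2 / FCR-3 IC50.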

[12] = Genotoxicity in Salmonella typhimurium TA1535 harboring pSK1002 assessed as umu gene induction at 0.063 mg/ml in presence of Sprague-Dawley rat liver S9 fraction after by SOS/umu assay relative to control; type: toxicity, organism-based; conditions: salmonella enterica subsp. enterica serovar typhimurium, read-out: FC
[13] = Genotoxicity in Salmonella typhimurium TA1535 harboring pSK1002 assessed as survival at 0.008 mg/ml in presence of Sprague-Dawley rat liver S9 fraction after by SOS/umu assay relative to control; type: toxicity, organism-based; conditions: salmonella enterica subsp. enterica serovar typhimurium, read-out: Survival
Plasmodium falciparum [14] = assay: Antiplasmodial activity against multidrug-resistant Plasmodium falciparum FCR-3 by [3H]-hypoxanthine incorporation assay; type: functional, organism-based, FCR-3/Gambia; conditions: Plasmodium falciparum, FCR-3/Gambia; how it was run: as §1
[15] = Genotoxicity in Salmonella typhimurium TA1535 harboring pSK1002 assessed as umu gene induction at 0.004 mg/ml in presence of Sprague-Dawley rat liver S9 fraction after by SOS/umu assay relative to control; type: toxicity, organism-based; conditions: salmonella enterica subsp. enterica serovar typhimurium, read-out: FC
[16] = Genotoxicity in Salmonella typhimurium TA1535 harboring pSK1002 assessed as umu gene induction at 0.016 mg/ml in presence of Sprague-Dawley rat liver S9 fraction after by SOS/umu assay relative to control; type: toxicity, organism-based; conditions: salmonella enterica subsp. enterica serovar typhimurium, read-out: FC
[17] = Genotoxicity in Salmonella typhimurium TA1535 harboring pSK1002 assessed as survival at 0.016 mg/ml in absence of Sprague-Dawley rat liver S9 fraction after by SOS/umu assay relative to control; type: toxicity, organism-based; conditions: salmonella enterica subsp. enterica serovar typhimurium, read-out: Survival
[18] = Genotoxicity in Salmonella typhimurium TA1535 harboring pSK1002 assessed as umu gene induction at 0.008 mg/ml in presence of Sprague-Dawley rat liver S9 fraction after by SOS/umu assay relative to control; type: toxicity, organism-based; conditions: salmonella enterica subsp. enterica serovar typhimurium, read-out: FC
[19] = Genotoxicity in Salmonella typhimurium TA1535 harboring pSK1002 assessed as umu gene induction at 0.001 mg/ml in presence of Sprague-Dawley rat liver S9 fraction after by SOS/umu assay relative to control; type: toxicity, organism-based; conditions: salmonella enterica subsp. enterica serovar typhimurium, read-out: FC
[20] = Genotoxicity in Salmonella typhimurium TA1535 harboring pSK1002 assessed as survival at 0.001 mg/ml in absence of Sprague-Dawley rat liver S9 fraction after by SOS/umu assay relative to control; type: toxicity, organism-based; conditions: salmonella enterica subsp. enterica serovar typhimurium, read-out: Survival
[21] = Cytotoxicity against human HepG2A16 cells by MTT assay; type: cell-based
How it was run: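 MTT viability assay on HepG2-A16 cells, giving CC50 values.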

[22] = Genotoxicity in Salmonella typhimurium TA1535 harboring pSK1002 assessed as umu gene induction at 0.004 mg/ml in absence of Sprague-Dawley rat liver S9 fraction after by SOS/umu assay relative to control; type: toxicity, organism-based; conditions: salmonella enterica subsp. enterica serovar typhimurium, read-out: FC
[23] = Genotoxicity in Salmonella typhimurium TA1535 harboring pSK1002 assessed as umu gene induction at 0.002 mg/ml in absence of Sprague-Dawley rat liver S9 fraction after by SOS/umu assay relative to control; type: toxicity, organism-based; conditions: salmonella enterica subsp. enterica serovar typhimurium, read-out: FC
[24] = Genotoxicity in Salmonella typhimurium TA1535 harboring pSK1002 assessed as umu gene induction at 0.016 mg/ml in absence of Sprague-Dawley rat liver S9 fraction after by SOS/umu assay relative to control; type: toxicity, organism-based; conditions: salmonella enterica subsp. enterica serovar typhimurium, read-out: FC
[25] = Genotoxicity in Salmonella typhimurium TA1535 harboring pSK1002 assessed as umu gene induction at 0.002 mg/ml in presence of Sprague-Dawley rat liver S9 fraction after by SOS/umu assay relative to control; type: toxicity, organism-based; conditions: salmonella enterica subsp. enterica serovar typhimurium, read-out: FC
[26] = Genotoxicity in Salmonella typhimurium TA1535 harboring pSK1002 assessed as survival at 0.002 mg/ml in presence of Sprague-Dawley rat liver S9 fraction after by SOS/umu assay relative to control; type: toxicity, organism-based; conditions: salmonella enterica subsp. enterica serovar typhimurium, read-out: Survival
[27] = Genotoxicity in Salmonella typhimurium TA1535 harboring pSK1002 assessed as umu gene induction at 0.063 mg/ml in absence of Sprague-Dawley rat liver S9 fraction after by SOS/umu assay relative to control; type: toxicity, organism-based; conditions: salmonella enterica subsp. enterica serovar typhimurium, read-out: FC
[28] = Genotoxicity in Salmonella typhimurium TA1535 harboring pSK1002 assessed as survival at 0.004 mg/ml in absence of Sprague-Dawley rat liver S9 fraction after by SOS/umu assay relative to control; type: toxicity, organism-based; conditions: salmonella enterica subsp. enterica serovar typhimurium, read-out: Survival
[29] = Genotoxicity in Salmonella typhimurium TA1535 harboring pSK1002 assessed as umu gene induction at 0.125 mg/ml in absence of Sprague-Dawley rat liver S9 fraction after by SOS/umu assay relative to control; type: toxicity, organism-based; conditions: salmonella enterica subsp. enterica serovar typhimurium, read-out: FC

Work on `Oc1ccc(C(O)CCN2CC=C(c3ccc(F)cc3)CC2)cc1` (stereo not drawn) yielded a viability at 0.031 mg/ml [1] of 105%, a fold induction at 0.031 mg/ml [2] of 1.8 and an IC50 (Plasmodium falciparum [3]; Plasmodium falciparum, 3D7) of 22.2 µM. It also gave a viability at 0.125 mg/ml [4] of 112%, a viability at 0.063 mg/ml [5] of 118% and a viability at 0.016 mg/ml [6] of 120%. It also gave a viability at 0.063 mg/ml [7] of 123%, a viability at 0.008 mg/ml [8] of 98.3% and a fold induction at 0.008 mg/ml [9] of 1.1. It also gave a viability at 0.125 mg/ml [10] of 103%, a selectivity ratio ([11]; HepG2A16 cells, read-out: Ratio CC50/IC50) of 88 and a fold induction at 0.063 mg/ml [12] of 0.4. It also gave a viability at 0.008 mg/ml [13] of 108%, an IC50 (Plasmodium falciparum [14]) of 2.88 µM and a fold induction at 0.004 mg/ml [15] of 0.5. It also gave a fold induction at 0.016 mg/ml [16] of 1.2, a viability at 0.016 mg/ml [17] of 94.8% and a fold induction at 0.008 mg/ml [18] of 0.6. It also gave a fold induction at 0.001 mg/ml [19] of 0.5, a viability at 0.001 mg/ml [20] of 87.9% and a CC50 ([21]; HepG2A16 cells) of 253 µM. It also gave a fold induction at 0.004 mg/ml [22] of 1, a fold induction at 0.002 mg/ml [23] of 1 and a fold induction at 0.016 mg/ml [24] of 1.2. For the same compound, the fold induction at 0.002 mg/ml [25] was 1.4, the viability at 0.002 mg/ml [26] was 112% and the fold induction at 0.063 mg/ml [27] was 0.5. The viability at 0.004 mg/ml [28] was 97.1% and the fold induction at 0.125 mg/ml [29] was 0.5.
For `OC(CCN1CCN(c2ccccc2C(F)(F)F)CC1)c1ccc(F)c2ccccc12` (stereo in doubt; 55), the viability at 0.031 mg/ml [1] was 127%, the fold induction at 0.031 mg/ml [2] was 0.7 and the IC50 (Plasmodium falciparum [3]) was 0.16 µM. The viability at 0.125 mg/ml [4] was 167%, the viability at 0.063 mg/ml [5] was 90.8% and the viability at 0.016 mg/ml [6] was 73.9%. It also gave a viability at 0.063 mg/ml [7] of 138%, a viability at 0.008 mg/ml [8] of 68.7% and a fold induction at 0.008 mg/ml [9] of 0.9. The viability at 0.125 mg/ml [10] was 100%, the “Ratio CC50/IC50” value [11] was 183 and the fold induction at 0.063 mg/ml [12] was 0.8. For the same compound, the viability at 0.008 mg/ml [13] was 121%, the IC50 (Plasmodium falciparum [14]) was 0.15 µM and the fold induction at 0.004 mg/ml [15] was 0.5. The fold induction at 0.016 mg/ml [16] was 1.1, the viability at 0.016 mg/ml [17] was 94.7% and the fold induction at 0.008 mg/ml [18] was 0.2. It also gave a fold induction at 0.001 mg/ml [19] of 0.3, a viability at 0.001 mg/ml [20] of 43.3% and a CC50 [21] of 27.5 µM. The fold induction at 0.004 mg/ml [22] was 1.1, the fold induction at 0.002 mg/ml [23] was 0.8 and the fold induction at 0.016 mg/ml [24] was 0.6. The fold induction at 0.002 mg/ml [25] was 0.5, the viability at 0.002 mg/ml [26] was 120% and the fold induction at 0.063 mg/ml [27] was 0.2. For the same compound, the viability at 0.004 mg/ml [28] was 52.1% and the fold induction at 0.125 mg/ml [29] was 0.3.
